From ChEMBL document CHEMBL4028867, “Design, Synthesis, and Characterization of N-Oxide-Containing Heterocycles with in Vivo Sterilizing Antitubercular Activity” (J Med Chem, 2017)
≈ marks a conversion by molar mass, not a printed value. Calls of active or inactive are those of the source. The rule behind the calls is not given here.

Assays:
[1] = system: Mycobacterium tuberculosis; experiment: Antitubercular activity against dormant stage Mycobacterium tuberculosis H37Rv ATCC 27294 incubated for 10 days in anaerobic condition followed by incubation for 28 hrs in ambient gaseous condition measured after day 11 by two fold serial dilution assay; assay type: functional
[2] = system: Mycobacterium tuberculosis; experiment: Antitubercular activity against replicating stage Mycobacterium tuberculosis H37Rv ATCC 27294 after 7 days by Resazurin microtiter assay; assay type: functional; conditions: H37Rv ATCC 27294, 168 h
[3] = Selectivity index, ratio of IC50 for human MRC5 cells to IC50 for replicating stage Mycobacterium tuberculosis H37Rv ATCC 27294; assay type: toxicity; conditions: read-out: Selectivity Index
[4] = n-Octanol/water partition coefficient, log P of the compound by HPLC analysis; assay type: physicochemical
Summary of the method: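 Log P from n-octanol/water partition coefficient determined by HPLC method.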

[5] = system: MRC5; experiment: Cytotoxicity against human MRC5 cells assessed as reduction in cell viability after 24 hrs by fluorescence assay; assay type: cell-based; conditions: MRC5, 24 h
Summary of the method: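 MRC-5 human lung fibroblasts; cytotoxicity reported as IC50.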

[6] = system: Mycobacterium tuberculosis; experiment: Growth inhibition of Mycobacterium tuberculosis H37Rv exposed to plasma from BALB/c mouse treated with 20 mg/kg, po administered through carboxymethylcellulose vehicle as single oral dose per gavage after 2 hrs by Resazurin microtiter assay; assay type: functional; conditions: read-out: GI
Summary of the method: (§1)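 The microemulsion was 10% cholesterol, 10% phosphatidylcholine/sodium oleate/polyoxyl 40 hydrogenated castor oil (3:6:8) and 80% phosphate buffer pH 7.4. Plasma taken at 0.3, 1, 2 or 4 h was tested by REMA for % Mtb growth inhibition, and plasma level was estimated against the in-vitro REMA MIC.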

[7] = system: Mycobacterium tuberculosis; experiment: Growth inhibition of Mycobacterium tuberculosis H37Rv exposed to plasma from BALB/c mouse treated with 20 mg/kg, po administered through carboxymethylcellulose vehicle as single oral dose per gavage after 1 hr by Resazurin microtiter assay; assay type: functional; conditions: read-out: GI; summary of the method: as §1
[8] = system: Mycobacterium tuberculosis; experiment: Growth inhibition of Mycobacterium tuberculosis H37Rv exposed to plasma from BALB/c mouse treated with 20 mg/kg, po administered through microemulsion vehicle as single oral dose per gavage after 4 hrs by Resazurin microtiter assay; assay type: functional; conditions: read-out: GI; summary of the method: as §1
[9] = system: Mycobacterium tuberculosis; experiment: Growth inhibition of Mycobacterium tuberculosis H37Rv exposed to plasma from BALB/c mouse treated with 20 mg/kg, po administered through microemulsion vehicle as single oral dose per gavage after 1 hr by Resazurin microtiter assay; assay type: functional; conditions: read-out: GI; summary of the method: as §1
[10] = system: Mycobacterium tuberculosis; experiment: Growth inhibition of Mycobacterium tuberculosis H37Rv exposed to plasma from BALB/c mouse treated with 20 mg/kg, po administered through carboxymethylcellulose vehicle as single oral dose per gavage after 0.3 hrs by Resazurin microtiter assay; assay type: functional; conditions: read-out: GI; summary of the method: as §1
[11] = system: Mycobacterium tuberculosis; experiment: Growth inhibition of Mycobacterium tuberculosis H37Rv exposed to plasma from BALB/c mouse treated with 20 mg/kg, po administered through carboxymethylcellulose vehicle as single oral dose per gavage after 4 hrs by Resazurin microtiter assay; assay type: functional; conditions: read-out: GI; summary of the method: as §1
[12] = system: Mycobacterium tuberculosis; experiment: Antitubercular activity against Mycobacterium tuberculosis H37Rv ATCC 27294 under normal pH 6.8 condition; assay type: functional
[13] = system: Mycobacterium tuberculosis; experiment: Growth inhibition of Mycobacterium tuberculosis H37Rv exposed to plasma from BALB/c mouse treated with 20 mg/kg, po administered through microemulsion vehicle as single oral dose per gavage after 0.3 hrs by Resazurin microtiter assay; assay type: functional; conditions: read-out: GI; summary of the method: as §1
[14] = system: Mycobacterium tuberculosis; experiment: Antitubercular activity against Mycobacterium tuberculosis H37Rv ATCC 27294 under acidic pH 6 condition; assay type: functional
[15] = system: Mycobacterium tuberculosis; experiment: Growth inhibition of Mycobacterium tuberculosis H37Rv exposed to plasma from BALB/c mouse treated with 20 mg/kg, po administered through microemulsion vehicle as single oral dose per gavage after 2 hrs by Resazurin microtiter assay; assay type: functional; conditions: read-out: GI; summary of the method: as §1
[16] = system: Candida albicans; experiment: Antimicrobial activity against Candida albicans ATCC 10231 at 200 uM incubated for 48 hrs; assay type: functional
[17] = system: Staphylococcus aureus; experiment: Antimicrobial activity against Staphylococcus aureus ATCC 29213 at 200 uM incubated for 16 hrs; assay type: functional
[18] = system: Escherichia coli; experiment: Antimicrobial activity against Escherichia coli ATCC 25922 at 200 uM incubated for 16 hrs; assay type: functional

| SMILES | MIC90 [2] | selectivity ratio [3] | logP [4] | IC50 [5] | also measured |
| --- | --- | --- | --- | --- | --- |
| NNC(=O)c1ccncc1 [ISONIAZID] | 0.1 µM (≈ 0.0137 µg/mL) |  |  |  | MIC90 [1]: 1.11 µM (≈ 0.152 µg/mL) |
| N#Cc1c(-c2ccco2)[n+]([O-])c2ccc(C3OCCO3)cc2[n+]1[O-] | 5.2 µM (≈ 1.69 µg/mL) | 6.8 | 2 | 35.7 µM |  |
| NC(=O)c1c(COc2cccc(/C=N/NC(=O)c3ccncc3)c2)no[n+]1[O-] | 0.4 µM (≈ 0.153 µg/mL) | 3200 | 1.3 | 1280 µM | MIC90 [1]: 4.2 µM (≈ 1.61 µg/mL) |
| CO[C@H]1/C=C/O[C@@]2(C)Oc3c(C)c(O)c4c(O)c(c(/C=N/N5CCN(C)CC5)c(O)c4c3C2=O)NC(=O)/C(C)=C\C=C\[C@H](C)[C@H](O)[C@@H](C)[C@@H](O)[C@@H](C)[C@H](OC(C)=O)[C@@H]1C [RIFAMPIN] |  |  |  |  | inhibition in vivo at 20 mg/kg [6]: 62.3%; inhibition in vivo at 20 mg/kg [7]: 84%; inhibition in vivo at 20 mg/kg [8]: 91%; inhibition in vivo at 20 mg/kg [9]: 63%; inhibition in vivo at 20 mg/kg [10]: 73.7%; inhibition in vivo at 20 mg/kg [11]: 68%; MIC90 [12]: 0.05 µM (≈ 0.0411 µg/mL); inhibition in vivo at 20 mg/kg [13]: 66.3%; MIC90 [14]: 0.02 µM (≈ 0.0165 µg/mL); inhibition in vivo at 20 mg/kg [15]: 76.3% |
| O=C(N/N=C/c1ccc2no[n+]([O-])c2c1)c1ccc(O)cc1 | > 62 µM |  | 1.2 |  | Activity [16]: inactive; Activity [17]: inactive; Activity [18]: inactive |
| N#Cc1c(-c2ccc(OC(F)(F)F)cc2)[n+]([O-])c2ccc(C3OCCO3)cc2[n+]1[O-] | 15.4 µM (≈ 6.46 µg/mL) | 4.3 | 2.2 | 66.8 µM |  |
| O=C(N/N=C/c1ccc2no[n+]([O-])c2c1)c1ccccc1 | 8.3 µM (≈ 2.34 µg/mL) | 15.6 | 2.2 | 130 µM |  |
| COc1ccc(-c2c(C#N)[n+]([O-])c3cc(C4OCCO4)ccc3[n+]2[O-])cc1 | 12 µM (≈ 4.38 µg/mL) | 1.2 | 1.4 | 15 µM |  |
| O=C(N/N=C/c1ccc2no[n+]([O-])c2c1)c1ccccc1O | > 62 µM |  | 1.3 |  |  |
| NC(=O)c1c(COc2ccc(/C=N/NC(=O)c3ccncc3)cc2)no[n+]1[O-] | 0.43 µM (≈ 0.164 µg/mL) | 2700 | 1.3 | 1160 µM | MIC90 [1]: 2.04 µM (≈ 0.78 µg/mL) |
| O=C(N/N=C/c1ccc2no[n+]([O-])c2c1)c1cccc(O)c1 | > 62 µM |  | 1.2 |  |  |
| N#Cc1c(-c2ccc(F)cc2)[n+]([O-])c2ccc(C3OCCO3)cc2[n+]1[O-] | 24.3 µM (≈ 8.59 µg/mL) | 0.9 | 1.3 | 21.8 µM |  |
| N#Cc1c(-c2ccc(Cl)cc2)[n+]([O-])c2ccc(C3OCCO3)cc2[n+]1[O-] | 16.2 µM (≈ 5.99 µg/mL) | 0.8 | 1.8 | 12.6 µM |  |
| NC(=O)c1c(COc2ccccc2/C=N/NC(=O)c2ccncc2)no[n+]1[O-] | 0.42 µM (≈ 0.161 µg/mL) | 2030 | 1.3 | 854 µM | MIC90 [1]: 7.72 µM (≈ 2.95 µg/mL) |
| O=C(N/N=C/c1ccc2no[n+]([O-])c2c1)c1ccc([N+](=O)[O-])cc1 | 5.29 µM (≈ 1.73 µg/mL) |  | 0.9 |  | Activity [16]: inactive; Activity [17]: inactive; Activity [18]: inactive |
| Cc1ccc(-c2c(C#N)[n+]([O-])c3cc(C4OCCO4)ccc3[n+]2[O-])cc1 | 16.5 µM (≈ 5.76 µg/mL) | 1.1 | 1.6 | 17.2 µM |  |
| N#Cc1c(-c2ccccc2)[n+]([O-])c2ccc(/C=N/NC(=O)c3ccncc3)cc2[n+]1[O-] | 39.7 µM (≈ 16.3 µg/mL) | 0.5 | 1 | 21 µM |  |
| N#Cc1c(-c2cccs2)[n+]([O-])c2ccc(C3OCCO3)cc2[n+]1[O-] | 12.1 µM (≈ 4.13 µg/mL) | 1.4 | 1.9 | 17.3 µM |  |
| CC(C)(C)c1ccc(C(=O)N/N=C/c2ccc3no[n+]([O-])c3c2)cc1 | 3.9 µM (≈ 1.32 µg/mL) | 6.3 | 3.8 | 25.2 µM |  |
| N#Cc1c(-c2ccccc2)[n+]([O-])c2ccc(C3OCCO3)cc2[n+]1[O-] | 30.8 µM (≈ 10.3 µg/mL) | 0.9 | 0.7 | 31.9 µM |  |
| Nc1ccccc1C(=O)N/N=C/c1ccc2no[n+]([O-])c2c1 | 12.3 µM (≈ 3.66 µg/mL) | 9.9 | 2 | 122 µM |  |
| Nc1cccc(C(=O)N/N=C/c2ccc3no[n+]([O-])c3c2)c1 | 17.8 µM (≈ 5.29 µg/mL) | 4.6 | 1.4 | 82.1 µM |  |
| Nc1ccc(C(=O)N/N=C/c2ccc3no[n+]([O-])c3c2)cc1 | 10.7 µM (≈ 3.17 µg/mL) | 78.9 | 1.2 | 841 µM | MIC90 [1]: > 10 µM; Activity [16]: inactive; Activity [17]: inactive; Activity [18]: inactive |
